≈ marks a conversion by molar mass, not a printed value.

Data set [1] deals with Structural capsid protein (Human immunodeficiency virus 1, UniProt Q76129). In words: Inhibition of CAI-biotin peptide binding to GST-tagged HIV1 capsid C-terminal domain by alphascreen assay. An outline of the steps: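 Competitive AlphaScreen assay: test compound competes with CAI-biotin peptide for binding to GST-CA. IC50 is the compound concentration that lowers the AlphaScreen signal by 50%.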
Background: Bead proximity is the source of the signal in Alpha formats.

The nature of data set [2]: Solubility of compound in PBS by UV spectral analysis. It counts as physicochemical.
A short description of data set [3]: Cytotoxicity against human MT4 cells after 72 hrs by XTT assay. It counts as cell-based. An outline of the steps:
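The XTT read-out was run in parallel with the MT-4 infectivity assay, with two-fold serial compound dilutions on MT-4 cells.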
In general terms: Tetrazolium dyes change colour on reduction, which living cells bring about.

Data set [4] concerns Human immunodeficiency virus 1. Put plainly: Antiviral activity against HIV1 NL4-3 infected in human MT4 cells assessed as inhibition of viral replication after 3 days by luciferase reporter gene assay. It counts as functional, organism-based. To be noted: Human immunodeficiency virus 1, NL4-3, MT4, 72 h. An outline of the steps:
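Two-fold serial dilutions of compound were added to MT-4 cells infected with HIV-1 NL4-3 carrying a Renilla luciferase reporter. Replication was read as luciferase activity after 3 days. EC50 is the concentration inhibiting replication by 50%.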

Structural capsid protein, sequence (Q76129 whole entry, the tested form may be a part): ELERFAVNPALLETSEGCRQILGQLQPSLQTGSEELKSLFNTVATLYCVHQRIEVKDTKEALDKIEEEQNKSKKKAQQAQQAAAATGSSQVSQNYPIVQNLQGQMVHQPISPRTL

By IC50 is commonly meant the point on the concentration scale where inhibition reaches its midpoint. What is called solubility is how much of the substance goes into solution per volume. The molecule `O=C(NCCF)c1ccc(Nc2ccnc(-c3cccnc3)n2)c(F)c1` registered an IC50 in data set [1] of 73 µM. In data set [2], this molecule returned a solubility of 96 µM (≈ 34.1 µg/mL).
For `Cc1cc(Nc2ccc(C(=O)NCCF)cc2)nc(-c2ccncc2)n1` the same measures were > 100 µM and 40 µM (≈ 14.1 µg/mL).
The corresponding values for `CCOC(=O)c1ccc(Nc2ccnc(-c3cccnc3)n2)c(F)c1` are 30 µM and 53 µM (≈ 17.9 µg/mL).
For `CCOC(=O)c1ccc(Nc2ccnc(-c3ccncc3)n2)cc1` the same measures were 28 µM and 52 µM (≈ 16.7 µg/mL).
Broadly, the CC50 is the concentration that lowers cell viability or growth by half. The EC50 is the midpoint of the concentration-response curve. In turn, `CC(=O)c1cccc(Nc2cc(C)nc(-c3cccnc3)n2)c1` displayed a cytotoxic concentration (CC50) at 72 h in data set [3] of 64 µM. In data set [4], the EC50 was 23 µM. The molecule further gave a half-maximal inhibitory concentration (IC50) in data set [1] of 10 µM. This molecule came in with a solubility in data set [2] of 95 µM (≈ 28.9 µg/mL).
As to `Cc1cc(Nc2ccc(C(=O)NCCF)cc2F)nc(-c2cccnc2)n1`, in data set [3], the CC50 at 72 h is > 100 µM. In addition, in data set [4], the concentration giving a half-maximal response (EC50) is > 100 µM. Moreover, the IC50 in data set [1] came to 15 µM. The molecule also displayed a solubility in data set [2] of 50 µM (≈ 18.5 µg/mL).
In the case of `CC(=O)c1cccc(Nc2cc(C)nc(-c3ccncc3)n2)c1`, in data set [1], the IC50 was > 100 µM. The same molecule registered a solubility in data set [2] of 29 µM (≈ 8.83 µg/mL).
In the case of `CC(=O)c1ccc(Nc2ccnc(-c3ccncc3)n2)cc1`, the half-maximal inhibitory concentration (IC50) in data set [1] is > 100 µM. This molecule also registered a solubility in data set [2] of 37 µM (≈ 10.7 µg/mL).
For `CCOC(=O)c1cccc(Nc2ccnc(-c3ccncc3)n2)c1` the same measures were > 100 µM and 46 µM (≈ 14.7 µg/mL).
The corresponding values for `CC(=O)c1ccc(Nc2ccnc(-c3cccnc3)n2)cc1` are 53 µM and 98 µM (≈ 28.5 µg/mL).
The corresponding values for `Cc1cc(Nc2ccc(C(=O)NCCF)c(F)c2)nc(-c2ccncc2)n1` are > 100 µM and 9 µM (≈ 3.32 µg/mL).
`CC(=O)c1cccc(Nc2ccnc(-c3cccnc3)n2)c1`: in data set [1], the half-maximal inhibitory concentration (IC50) came to 39 µM. In data set [2], the solubility was 97 µM (≈ 28.2 µg/mL).
For `O=C(NCCF)c1ccc(Nc2ccnc(-c3cccnc3)n2)cc1` the same measures were 34 µM and 99 µM (≈ 33.4 µg/mL).
The corresponding values for `CCOC(=O)c1cccc(Nc2ccnc(-c3cccnc3)n2)c1` are 21 µM and 92 µM (≈ 29.5 µg/mL).
Consider `Cc1cc(Nc2ccc(C(=O)N3CCN(c4ccc(F)cc4)CC3)cc2)nc(-c2cccnc2)n1`, for which the IC50 in data set [1] was found to be 20 µM. This molecule also came in with a solubility in data set [2] of 42 µM (≈ 19.7 µg/mL).
In data set [3], `Cc1cc(Nc2ccc(C(=O)NCCF)cc2)nc(-c2cccnc2)n1` yielded a CC50 at 72 h of 44 µM. For the same molecule, the concentration for a half-maximal effect (EC50) in data set [4] was 25 µM. Further, the IC50 in data set [1] came to 8 µM. Moreover, the solubility in data set [2] stood at 99 µM (≈ 34.8 µg/mL).
`Fc1ccc(Nc2ccnc(-c3cccnc3)n2)cc1F` yielded an IC50 in data set [1] of 38 µM. Besides, the solubility in data set [2] was found to be 67 µM (≈ 19 µg/mL).
Take `CCOC(=O)c1ccc(Nc2cc(C)nc(-c3ccncc3)n2)cc1`: the IC50 in data set [1] was 36 µM. In addition, the solubility in data set [2] was 4 µM (≈ 1.34 µg/mL).
As to `CC(=O)c1ccc(Nc2cc(C)nc(-c3cccnc3)n2)cc1`, it took 77 µM to reach half-maximal cytotoxicity in data set [3] (CC50 at 72 h). For the same molecule, in data set [4], the EC50 stood at 50 µM. Besides, the half-inhibitory concentration (IC50) in data set [1] was 12 µM. The molecule also yielded a solubility in data set [2] of 94 µM (≈ 28.6 µg/mL).
With `CC(=O)c1ccc(Nc2cc(C)nc(-c3ccncc3)n2)cc1`, the IC50 in data set [1] is 54 µM. In data set [2], this molecule came in with a solubility of 6 µM (≈ 1.83 µg/mL).
Consider `CC(=O)c1cc(Nc2cc(C)nc(-c3ccncc3)n2)ccc1F`, for which the 50% inhibitory concentration (IC50) in data set [1] is 83 µM. In data set [2], the solubility came to 23 µM (≈ 7.41 µg/mL).
The corresponding values for `CCOC(=O)c1ccc(Nc2cc(C)nc(-c3cccnc3)n2)cc1` are 21 µM and 71 µM (≈ 23.7 µg/mL).
For `O=C(NCCF)c1cc(Nc2ccnc(-c3cccnc3)n2)ccc1F` the same measures were 68 µM and 97 µM (≈ 34.5 µg/mL).
As to `CCOC(=O)c1ccc(Nc2ccnc(-c3cccnc3)n2)cc1`, the concentration for half-maximal inhibition (IC50) in data set [1] amounted to 19 µM. In data set [2], the solubility was determined as 61 µM (≈ 19.5 µg/mL).
Take `CC(=O)c1cc(Nc2cc(C)nc(-c3cccnc3)n2)ccc1F`: the half-maximal cytotoxic concentration (CC50) at 72 h in data set [3] was > 100 µM. Further, the EC50 in data set [4] was > 100 µM. In data set [1], this molecule registered an IC50 of 9 µM. Moreover, in data set [2], the solubility amounted to 40 µM (≈ 12.9 µg/mL).
Consider `Cc1cc(Nc2ccc(C(=O)NCCF)c(F)c2)nc(-c2cccnc2)n1`, for which, in data set [3], half-maximal cytotoxicity (CC50 at 72 h) was put at 35 µM. Also, the concentration giving a half-maximal response (EC50) in data set [4] came to 20 µM. Also, in data set [1], the 50% inhibitory concentration (IC50) was 3 µM. The molecule further gave a solubility in data set [2] of 98 µM (≈ 36.2 µg/mL).
On to `O=C(NCCF)c1ccc(Nc2ccnc(-c3ccncc3)n2)cc1`, for which, in data set [1], the half-inhibitory concentration (IC50) was > 100 µM. In data set [2], this molecule gave a solubility of 97 µM (≈ 32.7 µg/mL).
The corresponding values for `Cc1cc(Nc2ccc(C(=O)N3CCN(C(=O)C4CCCO4)CC3)cc2)nc(-c2cccnc2)n1` (configuration not stated) are 54 µM and 99 µM (≈ 46.8 µg/mL).
The corresponding values for `Fc1ccc(Nc2ccnc(-c3ccncc3)n2)cc1F` are 81 µM and 42 µM (≈ 11.9 µg/mL).
In data set [1], `O=C(NCCF)c1ccc(Nc2ccnc(-c3cccnc3)n2)cc1F` gave an IC50 of 43 µM. This molecule also displayed a solubility in data set [2] of 84 µM (≈ 29.8 µg/mL).
`Cc1cc(Nc2cc(F)c(F)c(F)c2)nc(-c2cccnc2)n1` had an IC50 in data set [1] of 22 µM. In data set [2], the concentration in solution (solubility) was 73 µM (≈ 23.1 µg/mL).
The corresponding values for `CC(=O)c1ccc(F)c(Nc2cc(C)nc(-c3cccnc3)n2)c1` are > 100 µM and 58 µM (≈ 18.7 µg/mL).
`CC(=O)c1ccc(Nc2cc(C)nc(-c3cccnc3)n2)cc1F` came in with an IC50 in data set [1] of 25 µM. Moreover, the solubility in data set [2] stood at 32 µM (≈ 10.3 µg/mL).
On to `CCOC(=O)c1ccccc1Nc1ccnc(-c2cccnc2)n1`, for which the IC50 in data set [1] is > 100 µM. Further, the solubility in data set [2] was 94 µM (≈ 30.1 µg/mL).
For `Cc1cc(Nc2cc(C(=O)NCCF)ccc2F)nc(-c2cccnc2)n1` the same measures were 52 µM and 98 µM (≈ 36.2 µg/mL).

These data come from ChEMBL document CHEMBL3822354, “Synthesis and evaluation of 2-pyridinylpyrimidines as inhibitors of HIV-1 structural protein assembly” (Bioorg Med Chem Lett, 2016).
